Activity calls are given as the source filed them. The rule behind the calls is not given here.
What was measured:
HL-60 [1] = assay: Inhibition of human HL60 cell proliferation after 72 hrs by trypan blue exclusion assay; type: functional
Procedure, shortened: (§1)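 HL-60 cells treated 72 h, then counted with trypan blue exclusion. IG50 is the concentration giving 50% inhibition of proliferation. IC50 is the concentration giving 50% loss of viability.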

HL-60 [2] = assay: Cytotoxicity against human HL60 cells after 72 hrs by trypan blue exclusion assay; type: functional, cell-based; details: HL-60, 72 h; procedure, shortened: as §1
HL-60 [3] = assay: Growth inhibition of human HL60 cells at 1 uM after 72 hrs by trypan blue exclusion assay; type: functional, cell-based
P388 [4] = assay: Growth inhibition of mouse P388 cells after 72 hrs by trypan blue exclusion assay; type: functional
P388 [5] = assay: Growth inhibition of adriamycin-resistant mouse P388 cells after 72 hrs by trypan blue exclusion assay; type: functional
HL-60 [6] = assay: Induction of apoptosis in human HL60 cells assessed as occurrence of nuclear shrinkage, blebbing and apoptotic bodies at 0.2 uM after 24 hrs by acridine orange and ethidium bromide staining; type: functional
Procedure, shortened: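 HL-60 cells exposed 12 h and 24 h, stained with acridine orange and ethidium bromide, and viewed by fluorescence microscopy. Cells showing nuclear shrinkage, blebbing or apoptotic bodies were scored apoptotic. Percentage taken from 300 cells counted. Mean ± SD of three independent experiments.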

HL-60 [7] = assay: Cell cycle arrest in human HL60 cells assessed as accumulation at subG1 phase at 0.8 uM after 24 hrs using propidium iodide staining by flow cytometry; type: functional
Procedure, shortened: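 HL-60 cells exposed 24 h; propidium iodide staining, then flow cytometry. The subG1 population is scored as apoptotic cells. Mean ± SD from three independent experiments.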

HL-60 [8] = assay: Induction of apoptosis in human HL60 cells assessed as DNA fragmentation at 0.8 uM after 24 hrs using ethidium bromide staining by DNA gel electrophoresis; type: functional, cell-based
Procedure, shortened: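 HL-60 cells exposed 24 h. DNA resolved by gel electrophoresis and the fragmented DNA visualized by ethidium bromide staining.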

HL-60 [9] = assay: Induction of apoptosis in human HL60 cells assessed as occurrence of nuclear shrinkage, blebbing and apoptotic bodies at 2 uM after 24 hrs by acridine orange and ethidium bromide staining; type: functional, cell-based
Procedure, shortened: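 HL-60 cells treated 12 h and 24 h; stained with acridine orange and ethidium bromide, fluorescence microscopy; cells with nuclear shrinkage, blebbing or apoptotic bodies counted as apoptotic among 300 cells observed; percentage calculated. Three independent experiments, mean ± SD.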

HL-60 [10] = assay: Cell cycle arrest in human HL60 cells assessed as accumulation at subG1 phase at 4 uM after 24 hrs using propidium iodide staining by flow cytometry; type: functional, cell-based
Procedure, shortened: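 HL-60 cells exposed 24 h; propidium iodide staining, flow cytometry; apoptotic cells scored as sub-G1 fraction. Three independent experiments, mean ± SD.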

HL-60 [11] = assay: Induction of apoptosis in human HL60 cells assessed as DNA fragmentation at 4 uM after 24 hrs using ethidium bromide staining by DNA gel electrophoresis; type: functional, cell-based
Procedure, shortened: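 HL-60 cells treated 24 h; DNA fragmentation resolved by DNA gel electrophoresis and visualized after ethidium bromide staining.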

| SMILES | IG50 (HL-60 [1]) [µM] | IC50 (HL-60 [2]) [nM] | growth inhibition (GI) (HL-60 [3]) | other results |
| --- | --- | --- | --- | --- |
| COc1cc(/C=C/C(=O)c2ccc(OCCO[C@H]3O[C@@H]4O[C@]5(C)CC[C@H]6[C@H](C)CC[C@@H]([C@H]3C)[C@@]46OO5)cc2)cc(OC)c1OC | 0.07 | 219 | inactive |  |
| COc1cccc2c1C(=O)c1c(O)c3c(c(O)c1C2=O)C[C@@](O)(C(=O)CO)C[C@@H]3O[C@H]1C[C@H](N)[C@H](O)[C@H](C)O1 [DOXORUBICIN] |  |  |  | IG50 (P388 [4]): 0.019 µM; IG50 (P388 [5]): 3.73 µM |
| C[C@H]1[C@@H](OCCOc2ccc(C(=O)/C=C/c3ccc(Br)cc3)cc2)O[C@@H]2O[C@]3(C)CC[C@H]4[C@H](C)CC[C@@H]1[C@@]24OO3 | 0.04 | 80 | inactive | Activity (HL-60 [6]): 50%; Activity (HL-60 [7]): 80%; Activity (HL-60 [8]): Active; Activity (P388 [4]): 0.098 µM; Activity (P388 [5]): 0.155 µM |
| COc1ccc(/C=C/C(=O)c2ccc(OCC(=O)O[C@@H]3O[C@@H]4O[C@]5(C)CC[C@H]6[C@H](C)CC[C@@H]([C@H]3C)[C@@]46OO5)cc2)cc1 | 0.174 | 394 | inactive |  |
| C[C@H]1[C@@H](OCCOc2ccc(C(=O)/C=C/c3ccccc3Cl)cc2)O[C@@H]2O[C@]3(C)CC[C@H]4[C@H](C)CC[C@@H]1[C@@]24OO3 | 0.119 | 136 | inactive |  |
| C[C@H]1[C@H](OC(=O)COc2ccc(C(=O)/C=C/c3ccc(Cl)cc3)cc2)O[C@@H]2O[C@]3(C)CC[C@H]4[C@H](C)CC[C@@H]1[C@@]24OO3 | 0.276 | 537 | inactive |  |
| COc1ccccc1/C=C/C(=O)c1ccc(OCCO[C@H]2O[C@@H]3O[C@]4(C)CC[C@H]5[C@H](C)CC[C@@H]([C@H]2C)[C@@]35OO4)cc1 | 0.165 | 134 | inactive |  |
| C[C@H]1[C@@H](OCCOc2ccc(C(=O)/C=C/c3ccccc3)cc2)O[C@@H]2O[C@]3(C)CC[C@H]4[C@H](C)CC[C@@H]1[C@@]24OO3 | 0.208 | 193 | inactive |  |
| C[C@H]1[C@@H](OCCOc2ccc(C(=O)/C=C/c3ccc4c(c3)OCO4)cc2)O[C@@H]2O[C@]3(C)CC[C@H]4[C@H](C)CC[C@@H]1[C@@]24OO3 | 0.059 | 89 | inactive | Activity (HL-60 [6]): 50%; Activity (HL-60 [7]): 80%; Activity (HL-60 [8]): Active; IG50 (P388 [4]): 0.096 µM; IG50 (P388 [5]): 0.178 µM |
| O=C(/C=C/c1ccccc1)c1ccccc1 |  |  | inactive |  |
| COc1ccc(/C=C/C(=O)c2ccc(OCCO[C@H]3O[C@@H]4O[C@]5(C)CC[C@H]6[C@H](C)CC[C@@H]([C@H]3C)[C@@]46OO5)cc2)cc1 | 0.214 | 147 | inactive |  |
| COc1cccc(/C=C/C(=O)c2ccc(OCCO[C@H]3O[C@@H]4C[C@]5(C)CC[C@H]6[C@H](C)CC[C@@H]([C@H]3C)[C@@]46OO5)cc2)c1OC | 0.079 | 194 | inactive |  |
| C[C@H]1[C@@H](O)O[C@@H]2O[C@@]3(C)CC[C@H]4[C@H](C)CC[C@@H]1[C@@]24OO3 [ARTENIMOL] | 0.73 | 2900 |  | Activity (HL-60 [9]): Active; Activity (HL-60 [10]): Active; Activity (HL-60 [11]): Active; Activity (P388 [4]): 2.3 µM; Activity (P388 [5]): 1.51 µM |
| C[C@H]1[C@@H](OCCOc2ccc(C(=O)/C=C/c3ccc(Cl)cc3)cc2)O[C@@H]2O[C@]3(C)CC[C@H]4[C@H](C)CC[C@@H]1[C@@]24OO3 | 0.106 | 130 | inactive |  |
| COc1ccc(/C=C/C(=O)c2ccc(OCCO[C@H]3O[C@@H]4O[C@]5(C)CC[C@H]6[C@H](C)CC[C@@H]([C@H]3C)[C@@]46OO5)cc2)cc1OC | 0.09 | 300 | inactive |  |
| CCOc1ccc(/C=C/C(=O)c2ccc(OCC(=O)O[C@@H]3O[C@@H]4O[C@]5(C)CC[C@H]6[C@H](C)CC[C@@H]([C@H]3C)[C@@]46OO5)cc2)cc1 | 0.286 | 734 | inactive |  |
| C[C@H]1[C@H](OC(=O)COc2ccc(C(=O)/C=C/c3ccc(Br)cc3)cc2)O[C@@H]2O[C@]3(C)CC[C@H]4[C@H](C)CC[C@@H]1[C@@]24OO3 | 0.314 | 636 | inactive |  |
| CCOc1ccc(/C=C/C(=O)c2ccc(OCCO[C@H]3O[C@@H]4O[C@]5(C)CC[C@H]6[C@H](C)CC[C@@H]([C@H]3C)[C@@]46OO5)cc2)cc1 | 0.121 | 110 | inactive |  |
